pKi: −log10 of the molar value. Like-named read-outs stand apart in the source and are kept apart here.
Tests used:
[1] = tested on: mouse-isolated vas deferens, δ-opioid receptor (antagonism of δ-agonist DPDPE); assay: mouse-isolated vas deferens; type: biochemical; conditions: MVD assay against δ-agonist DPDPE; n=8
[2] = molecular target: δOR (δ-opioid receptor) in HCT116 colon carcinoma cells engineered to express the δOR (Homo sapiens, UniProt P41143); assay: competitive binding assay, time-resolved fluorescence; conditions: TRF competitive binding; HCT116 cells expressing δOR
In short: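 Purified test compounds were run in a competition format on whole HCT116 colon carcinoma cells engineered to express δOR. Ki was derived from a fitted competition curve, with R2 reported for the fit.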

[3] = tested on: HCT116/δOR and parental HCT116 tumors in SCID mice; type: in vivo, mouse; conditions: 10 μg i.v. (tail vein), 15 min post-injection, not shown
δ-opioid receptor = conditions: cited from earlier work

## CC[N+]1=C(C=CC=CC=C2N(CCCCCC(=O)NCCN3C(=O)CC(SCCC(=O)NCCCC[C@H](NC(=O)[C@@H]4Cc5ccccc5CN4C(=O)[C@@H](N)Cc4c(C)cc(O)cc4C)C(=O)O)C3=O)c3ccc(S(=O)(=O)O)cc3C2(C)C)C(C)(C)c2cc(S(=O)(=O)[O-])ccc21 (some centres unmarked) [Ligand 1]
[1]
  inhibitory potency, Ke: 0.037 ± 0.009 nM
[2]
  affinity of labeled ligand compared with unlabeled counterpart (ligand 6): equipotent to its unlabeled counterpart
[3]
  systemic distribution, fluorescence intensity maps: systemic presence of the compound with high intensity throughout the animal

## Dmt-Tic-Lys-NH2
δ-opioid receptor; reported radioligand binding assays, compared with TRF results
  pKi: 9.15

## H-Dmt-Tic-Lys(Ac)-OH
δ-opioid receptor; δ-receptor affinity in radioligand binding assays
  pKi: 10.33

Reference: publication PMC2756606 (Organic letters, 2009)
